In PubChem BioAssay AID651924 (Vanderbilt Specialized Chemistry Center, 2012):
Active and inactive are the calls of the source. The rule behind the calls is not given here.

Target: Muscarinic acetylcholine receptor M2 (Homo sapiens) (UniProt P08172)
Assay: ACh response enhancement at M2 – CHO cells, human M2, selectivity assay for M5 PAM project (AID 651924)
Outline: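 Assay system: CHO-K1 hM2/Gqi5 cells. Buffer or medium: HEPES/probenecid-supplemented HBSS, pH 7.4. Reagent: acetylcholine EC20. Doses: final DMSO 0.3%. Times: 1.5 min compound, 50 s agonist, 25 °C. Technique: Fluo-4 AM calcium mobilization fluorescence. Read-out: % of maximal acetylcholine response.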

Chain of Muscarinic acetylcholine receptor M2 (Homo sapiens) (P08172 whole entry, looked up): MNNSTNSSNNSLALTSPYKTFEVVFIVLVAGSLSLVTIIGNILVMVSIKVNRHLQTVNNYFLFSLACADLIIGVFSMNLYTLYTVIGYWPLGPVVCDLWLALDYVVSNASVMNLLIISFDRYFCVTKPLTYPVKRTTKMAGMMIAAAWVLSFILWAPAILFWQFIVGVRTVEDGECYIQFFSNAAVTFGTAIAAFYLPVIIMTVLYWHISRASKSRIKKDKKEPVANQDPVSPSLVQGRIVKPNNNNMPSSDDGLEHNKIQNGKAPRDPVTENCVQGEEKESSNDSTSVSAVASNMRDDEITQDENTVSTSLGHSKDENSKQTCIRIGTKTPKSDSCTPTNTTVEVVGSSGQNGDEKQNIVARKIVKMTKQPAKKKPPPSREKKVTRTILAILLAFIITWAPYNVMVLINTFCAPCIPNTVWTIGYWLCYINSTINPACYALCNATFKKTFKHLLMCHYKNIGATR

## O=C1C(=O)N(CCOc2ccccc2)c2ccc(OC(F)(F)F)cc21
  outcome: inactive
